Molecules are shown by their SMILES. Activity calls are given as the source filed them. The calls are words filed in the database; no cut-off is given here. Where only a bound is given, the exact number is not on record here.

Data set [1] has as its target C-X-C chemokine receptor type 4 (Homo sapiens) (UniProt P61073). Kind of data set: Competitive inhibition of biotinylated TN14003 binding to CXCR4 in human MDA-MB-231 cells preincubated for 10 mins followed by biotinylated-TN14003 addition measured after 30 mins by streptavidin-rhodamine staining based fluorescence microscopic analysis. Type of data set: cell-based. An outline of the steps: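 MDA-MB-231 cells, 2 × 10⁴ per well, seeded two days ahead. Compound (1, 10, 100 or 1000 nM) added for 10 min at room temperature, then fixed in ice-cold 4% paraformaldehyde and rehydrated in PBS. Biotinylated TN14003 0.05 μg/mL for 30 min at RT, PBS washes, streptavidin-rhodamine (1:150) 30 min at RT. Read by fluorescence microscopy. EC = lowest concentration reducing rhodamine staining versus control.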

Data set [2] shares this target. Put plainly: Potency index, Ratio of EC for AMD3100 to EC for test compound for inhibition of biotinylated TN14003 binding to CXCR4 in human MDA-MB-231 cells preincubated for 10 mins followed by biotinylated-TN14003 addition measured after 30 mins by streptavidin-rhodamine staining based fluorescence microscopic analysis. Type of data set: cell-based.
For data set [3] the target is unchanged. Put plainly: Inhibition of CXCR4-mediated chemotaxis in human MDA-MB-231 cells assessed as reduction in CXCL12alpha-induced cell invasion at 100 nM incubated for 22 hrs by hematoxylin/eosin dye-based matrigel assay relative to control. An outline of the steps: (§1)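 Matrigel invasion chamber with MDA-MB-231 cells. Compound (100 nM) added to cells before seeding in the top chamber; CXCL12α 200 ng/mL in the bottom chamber as chemoattractant, serum-free medium. Incubated 22 h. Non-invading cells swabbed off; invaded cells fixed in methanol and H&E stained, then counted. Inhibition relative to untreated invasion.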

The subject of data set [4] is Mus musculus. Put plainly: Antiinflammatory activity in C57BL/6J mouse assessed as inhibition of carrageenan-induced paw edema at 10 mg/kg, ip daily dosed 30 mins after carrageenan challenge and measured 74 hrs carrageenan challenge and 2 hrs post last dose by caliper method relative to control. It is filed as functional. An outline of the steps:
(§2)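 Female C57BL/6J mice, five per group; 50 μL λ-carrageenan (1% w/v in saline) injected subcutaneously into one hind paw, 50 μL saline into the other as non-inflamed control. Vehicle-only i.p. controls. Sacrifice 74 h after challenge and 2 h after last dose. Paw thickness measured palm to back with caliper. Edema = injected minus contralateral paw. Suppression % = treated versus control group.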
A general note: The carrageenan paw model is a standard test of acute inflammation.

For data set [5], the system named is Mus musculus. Put plainly: Antiinflammatory activity against carrageenan-induced paw oedema in C57BL/6J mouse assessed as paw swollen thickness at 10 mg/kg, ip daily dosed 30 mins after carrageenan challenge and measured 74 hrs carrageenan challenge and 2 hrs post last dose by caliper method (reference value: 0.68 millimeter). It is filed as functional. The procedure, abridged:
as §2

Data set [6] in a line: Half life in Sprague-Dawley rat at 10 mg/kg, ig measured for 5 min to 6 hrs by LC/MS/MS analysis. Type of data set: ADME, organism-based. The following applies: in vivo, po. The procedure, abridged: (§3)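 Two male SD rats given 10 mg/kg intragastrically in 10% DMSO/90% PBS. Blood drawn at 5, 15, 30 min and 1, 2, 4, 6 h, centrifuged 4000 rpm for 5 min at 4 °C. Protein precipitation, then LC/MS/MS in SRM mode with internal standard. Parameters from noncompartmental analysis of plasma concentration-time data.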

Data set [7] deals with Mus musculus. Kind of data set: Antiinflammatory activity in C57BL/6J mouse assessed as reduction of carrageenan-induced inflammation and tissue damage in paw by measuring edema volume and thickness at 10 mg/kg, ip daily dosed 30 mins after carrageenan challenge and measured 74 hrs carrageenan challenge and 2 hrs post last dose by H and E staining based histopathological analysis. It is filed as functional, organism-based.

In data set [8] the test system is Mus musculus. Put plainly: Antiinflammatory activity against carrageenan-induced paw oedema in C57BL/6J mouse assessed as hind paw thickness at 10 mg/kg, ip daily dosed 30 mins after carrageenan challenge and measured 74 hrs carrageenan challenge and 2 hrs post last dose by caliper method (reference value: 3.05 millimeter). Type of data set: functional. The procedure, abridged: as §2

The subject of the next data set is MCF-10A. Kind of data set: Cytotoxicity against human MCF10A cells at 100 uM incubated for 24 hrs by CellTiter-96AQ based MTT assay. It is filed as cell-based. The procedure, abridged:
(§4)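 Cells seeded at 3000 per well and grown 24 h at 37 °C in CO₂. Treated with compound for 24 h at 37 °C, top concentration 100 μM. CellTiter 96AQ reagent added for 2 h more, then absorbance read at 490 nm.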
In general terms: Formazan colour is commonly taken as a measure of viable cells.

The next data set has as its system MDA-MB-231. Put plainly: Cytotoxicity against human MDA-MB-231 cells at 100 uM incubated for 24 hrs by CellTiter-96AQ based MTT assay. Type of data set: cell-based. Conditions: mda-mb-231, 24 h. An outline of the steps:
as §4

Data set [9] can be described thus: Tmax in Sprague-Dawley rat at 10 mg/kg, ig measured for 5 min to 6 hrs by LC/MS/MS analysis. It is filed as ADME, organism-based. The following applies: in vivo, po. The procedure, abridged:
as §3

In data set [10] the test system is Mus musculus. Kind of data set: Antiinflammatory activity in C57BL/6J mouse assessed as reduction in carrageenan-induced accumulation of inflammatory cells in paw tissue at 10 mg/kg, ip daily dosed 30 mins after carrageenan challenge and measured 74 hrs carrageenan challenge and 2 hrs post last dose by H and E staining based histopathological analysis. It is filed as functional, organism-based.

In another data set the test system is SK-BR-3. Put plainly: Cytotoxicity against human SKBR3 cells at 100 uM incubated for 24 hrs by CellTiter-96AQ based MTT assay. It is filed as cell-based. The following applies: sk-br-3, 24 h. The procedure, abridged:
as §4

Data set [11] deals with C-X-C chemokine receptor type 4 (Homo sapiens) (UniProt P61073). Kind of data set: Inhibition of CXCR4-mediated chemotaxis in human MDA-MB-231 cells assessed as reduction in CXCL12alpha-induced cell invasion incubated for 22 hrs by hematoxylin/eosin dye-based matrigel assay relative to control. The following applies: concentration not given here. An outline of the steps: as §1
Sequence of C-X-C chemokine receptor type 4 (Homo sapiens) (P61073 whole entry): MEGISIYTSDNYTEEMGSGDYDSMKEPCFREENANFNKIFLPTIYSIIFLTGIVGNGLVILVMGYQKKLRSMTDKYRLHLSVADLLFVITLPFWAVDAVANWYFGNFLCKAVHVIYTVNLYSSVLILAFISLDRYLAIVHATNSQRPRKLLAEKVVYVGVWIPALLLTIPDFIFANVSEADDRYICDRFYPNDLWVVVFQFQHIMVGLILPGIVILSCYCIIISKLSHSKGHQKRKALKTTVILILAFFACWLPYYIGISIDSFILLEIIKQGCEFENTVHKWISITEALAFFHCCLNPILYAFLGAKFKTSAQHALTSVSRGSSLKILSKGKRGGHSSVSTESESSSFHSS

`O=C(NCc1ccc(CNS(=O)(=O)c2ccc(-c3ccc(F)cc3)cc2)cc1)c1ccc(F)cc1` displayed an EC in [1] of 100 nM.
As for `O=C(NCc1ccc(CNS(=O)(=O)c2ccccc2Cl)cc1)c1ccc(F)cc1`, in [1], the EC stood at 1000 nM.
As usually defined, the inhibition is the percentage by which the read-out fell short of the control. In general, inhibition in vivo refers to how much of the control response was suppressed. Consider `O=C(NCc1ccc(CNS(=O)(=O)c2ccc(CN3CCOCC3)cc2)cc1)c1ccc(F)cc1`, for which, in data set [2], the Ratio worked out at 100. The EC in data set [1] is 10 nM. The inhibition in [3] turned out to be 82%. The inhibition in vivo at 10 mg/kg in the data set with Mus musculus [4] came to 20%.
For `O=C(NCc1ccc(CNS(=O)(=O)c2ccc(F)c(F)c2)cc1)c1ccc(F)cc1`, in data set [1], the EC came out at 10 nM.
Regarding `Cc1ccc(S(=O)(=O)NCc2ccc(CNC(=O)c3ccc(F)nc3)cc2)cc1`, in data set [1], the EC is greater than 1000 nM.
The compound `O=C(NCc1ccc(CNS(=O)(=O)c2ccccc2F)cc1)c1ccc(F)cc1` gave an EC in data set [1] of 10 nM.
Compound `Cc1ccc(S(=O)(=O)NCc2ccc(CNC(=O)c3ccc(F)cn3)cc2)cc1` had an EC in data set [1] of 1000 nM.
Regarding `O=C(NCc1ccc(CNS(=O)(=O)c2cccc3ccccc23)cc1)c1ccc(F)cc1`, the EC in data set [1] was 1000 nM.
As for `CCN(CC)Cc1ccc(S(=O)(=O)NCc2ccc(CNC(=O)c3ccc(F)cc3)cc2)cc1`, the Ratio in data set [2] came to 1000. The same compound yielded an EC in data set [1] of 1 nM.
For the compound `O=C(NCc1ccc(CNS(=O)(=O)c2ccc([N+](=O)[O-])cc2)cc1)c1ccc(F)cc1`, the EC in [1] turned out to be 1000 nM.
With `O=C(NCc1ccc(CNS(=O)(=O)c2ccc(CN3CCCC3)cc2)cc1)c1ccc(F)cc1`, the Ratio in [2] is 1000. In addition, the EC in data set [1] turned out to be 1 nM. In addition, the inhibition in data set [3] is 92%. The inhibition in vivo at 10 mg/kg with Mus musculus [4] stood at 20%.
The Tmax is the time at which the peak concentration occurs. Regarding `O=C(NCc1ccc(CNS(=O)(=O)c2ccc3c(c2)CCO3)cc1)c1ccc(F)cc1`, the EC in data set [1] worked out at 10 nM. The Activity in the data set on Mus musculus [5] was 0.21 mm; in the data set with Mus musculus [8], 2.64 mm; in the data set on MCF-10A it was “Non-Toxic”; in the data set with MDA-MB-231 it was “Non-Toxic”; with SK-BR-3, “Non-Toxic”. The t1/2 in data set [6] was determined as 4.77 h. Further, the inhibition in data set [3] was determined as 83%. Moreover, the inhibition result in the data set on Mus musculus [7] and with Mus musculus [10] was “Active” throughout. The inhibition in vivo at 10 mg/kg in the data set on Mus musculus [4] was determined as 43%. In addition, the time to peak (Tmax) in data set [9] was 0.25 h.
Regarding `O=C(NCc1ccc(CNS(=O)(=O)c2ccc(F)cc2)cc1)c1ccc(F)cc1`, the EC in data set [1] was 1 nM.
Still for that read-out and setting: the result for `O=C(NCc1ccc(CNS(=O)(=O)c2cccnc2)cc1)c1ccc(F)cc1` reads 1000 nM.
For the compound `Cc1ccc(S(=O)(=O)NCc2ccc(CNC(=O)c3ccc(F)cc3)cc2)cc1`, the inhibition in [11] came out at 65%. Also, in the data set with Mus musculus [4], the inhibition in vivo at 10 mg/kg was 30%.
In data set [1], `Cc1cccc(S(=O)(=O)NCc2ccc(CNC(=O)c3ccc(F)cc3)cc2)c1` returned an EC of 1 nM.
Regarding `O=C(NCc1ccc(CNS(=O)(=O)c2cccc(C(F)(F)F)c2)cc1)c1ccc(F)cc1`, the EC in [1] was found to be 100 nM. Also, in data set [3], the inhibition was determined as 93%. For the same compound, the inhibition in vivo at 10 mg/kg with Mus musculus [4] was 20%.
`O=C(NCc1ccc(CNS(=O)(=O)c2cccc(F)c2)cc1)c1ccc(F)cc1` yielded an EC in data set [1] of 1000 nM.
`O=C(NCc1ccc(CNS(=O)(=O)c2ccc(Cl)cc2)cc1)c1ccc(F)cc1`: the EC in data set [1] came out at 100 nM.
With `Cc1ccccc1S(=O)(=O)NCc1ccc(CNC(=O)c2ccc(F)cc2)cc1`, the EC in [1] is 100 nM.
Take `O=C(NCc1ccc(CNS(=O)(=O)c2cccc(Cl)c2)cc1)c1ccc(F)cc1`: the EC in data set [1] came out at 1 nM. Besides, in data set [3], the inhibition was 95%. Further, in the data set on Mus musculus [4], the inhibition in vivo at 10 mg/kg was 20%.

Values taken from ChEMBL document CHEMBL4346702, “Development of CXCR4 modulators based on the lead compound RB-108” (Eur J Med Chem, 2019).
